One block for each molecule: values may come before it.
Columns and labels:
[1] = molecular target: T1, Prostaglandin G/H synthase 2 (Ovis aries, UniProt P79208); test: Inhibition of ovine COX2 assessed as PGF2alpha production by reduction of PGH2 with stannous chloride by enzyme immunoassay
T1 sequence (P79208 whole entry): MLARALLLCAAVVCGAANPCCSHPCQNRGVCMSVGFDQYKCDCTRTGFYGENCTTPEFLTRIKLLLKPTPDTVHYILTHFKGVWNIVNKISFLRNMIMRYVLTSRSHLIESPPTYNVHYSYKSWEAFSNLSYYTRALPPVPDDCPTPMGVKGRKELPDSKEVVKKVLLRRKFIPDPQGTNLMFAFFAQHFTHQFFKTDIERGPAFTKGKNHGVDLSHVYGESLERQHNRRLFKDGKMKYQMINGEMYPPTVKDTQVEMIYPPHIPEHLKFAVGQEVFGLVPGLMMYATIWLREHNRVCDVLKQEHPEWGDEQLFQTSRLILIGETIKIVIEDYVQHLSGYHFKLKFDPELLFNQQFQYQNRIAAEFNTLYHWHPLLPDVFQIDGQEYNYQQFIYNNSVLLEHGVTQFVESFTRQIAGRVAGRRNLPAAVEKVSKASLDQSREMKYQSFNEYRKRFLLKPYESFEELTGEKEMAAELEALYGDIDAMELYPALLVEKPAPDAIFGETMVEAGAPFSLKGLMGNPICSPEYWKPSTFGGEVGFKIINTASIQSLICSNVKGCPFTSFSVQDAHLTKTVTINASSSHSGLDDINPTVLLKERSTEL
In short: (§1)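 Ovine COX-1 or COX-2 from screening kit used per manufacturer; arachidonic acid substrate, PGH2 reduced by SnCl2 to PGF2α and read by enzyme immunoassay. DMSO stock solutions. Percent inhibition relative to control incubations; IC50 obtained from concentration−inhibition response curves. Means ± SEM, n = 2−3.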

Ovis aries = organism: Ovis aries; test: Selectivity ratio of IC50 for ovine COX1 to IC50 for ovine COX2
In short: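 Ratio of COX-1 IC50 to COX-2 IC50. Both IC50s come from concentration−inhibition curves in the ovine enzyme kit assay, with PGF2α (from SnCl2 reduction of PGH2) measured by enzyme immunoassay.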

[2] = molecular target: T2, Prostaglandin G/H synthase 1 (Ovis aries, UniProt P05979); test: Inhibition of ovine COX1 assessed as PGF2alpha production by reduction of PGH2 with stannous chloride by enzyme immunoassay; in short: as §1
T2 sequence (P05979 whole entry): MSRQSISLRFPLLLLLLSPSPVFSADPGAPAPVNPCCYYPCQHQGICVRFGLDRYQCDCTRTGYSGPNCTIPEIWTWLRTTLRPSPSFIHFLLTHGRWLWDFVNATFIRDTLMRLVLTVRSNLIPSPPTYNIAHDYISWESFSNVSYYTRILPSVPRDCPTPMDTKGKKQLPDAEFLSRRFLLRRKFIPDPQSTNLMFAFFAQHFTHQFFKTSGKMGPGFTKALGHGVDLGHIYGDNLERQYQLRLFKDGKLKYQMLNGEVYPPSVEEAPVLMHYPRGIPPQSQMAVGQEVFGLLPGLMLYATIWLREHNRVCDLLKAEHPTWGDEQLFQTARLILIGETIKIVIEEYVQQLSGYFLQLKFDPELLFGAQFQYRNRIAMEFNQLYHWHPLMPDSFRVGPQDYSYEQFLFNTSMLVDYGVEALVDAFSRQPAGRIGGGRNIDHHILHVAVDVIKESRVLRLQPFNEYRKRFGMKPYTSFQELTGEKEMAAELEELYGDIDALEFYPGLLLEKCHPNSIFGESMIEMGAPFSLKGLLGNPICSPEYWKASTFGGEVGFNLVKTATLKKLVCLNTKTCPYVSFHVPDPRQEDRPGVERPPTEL

[3] = molecular target: T3, Prostaglandin G/H synthase 1 (Ovis aries) (UniProt P05979); test: Inhibition of ovine COX1 assessed as PGF2alpha production by reduction of PGH2 with stannous chloride at 40 uM by enzyme immunoassay relative to control
T3 sequence (whole entry): T2 sequence (P05979 whole entry)
In short: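 Ovine COX inhibitor screening kit run per manufacturer. Enzyme converts arachidonic acid to PGH2, which SnCl2 reduces to PGF2α, quantified by enzyme immunoassay. DMSO stocks; final test concentration 40 μM. Percent inhibition calculated against control incubations. Means ± SEM, n = 2−3.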

Rattus norvegicus [4] = test: Antiinflammatory activity in Sprague-Dawley rat assessed as inhibition of carrageenan-induced paw edema at 50 mg/kg, po administered 1 hr before carrageenan challenge measured after 5 hrs relative to control; type: functional
In short: (§2)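 Female Sprague-Dawley rats (160−180 g), fasted overnight, six per group. Samples suspended in freshly prepared 0.5% hydroxypropyl methyl cellulose, given orally; control group received vehicle (normal saline). 1 h after dosing, 100 μL of 1% carrageenan in saline injected subcutaneously into left hind paw. Paw volume read by plethysmometer before and at 3 and 5 h; edema = final minus basal volume. Mean ± SEM, one-way ANOVA with Dunnett's test versus control.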

Rattus norvegicus [5] = test: Antiinflammatory activity in Sprague-Dawley rat assessed as inhibition of carrageenan-induced paw edema at 50 mg/kg, po administered 1 hr before carrageenan challenge measured after 3 hrs relative to control; type: functional; in short: as §2
Rattus norvegicus [6] = test: Antiinflammatory activity in Sprague-Dawley rat assessed as inhibition of carrageenan-induced paw edema at 100 mg/kg, po administered 1 hr before carrageenan challenge measured after 3 hrs relative to control; type: functional; in short: as §2
Rattus norvegicus [7] = test: Antiinflammatory activity in Sprague-Dawley rat assessed as inhibition of carrageenan-induced paw edema at 100 mg/kg, po administered 1 hr before carrageenan challenge measured after 5 hrs relative to control; type: functional; in short: as §2

Compound: COc1c(O)c(C)c(O)c2c(=O)c3c(oc12)C(OC)Oc1ccccc1-3 (racemic)
IC50 [1]: 31.4 µM
Ratio IC50 (Ovis aries): 1.09
IC50 [2]: 33.1 µM

Compound: COc1c(O)c(C)c(O)c2c(=O)c3c(oc12)C(O)Oc1ccccc1-3 (racemic)
IC50 [2]: 25.9 µM

Compound: O=c1c2c(oc3cc(O)cc(O)c13)C(O)Oc1cc(O)ccc1-2 (racemic)
IC50 [1]: 25.5 µM
Ratio IC50 (Ovis aries): 0.79
IC50 [2]: 21.7 µM

Compound: COC1Oc2ccccc2-c2c1oc1cc(O)c(C)c(O)c1c2=O (centres undefined) [BOERAVINONE A]
IC50 [2]: 32.9 µM

Compound: Cc1c(O)cc2oc3c(c(=O)c2c1O)-c1ccccc1OC3O (centres undefined) [BOERAVINONE B]
inhibition in vivo at 50 mg/kg (Rattus norvegicus [4]): 56.7%
inhibition in vivo at 50 mg/kg (Rattus norvegicus [5]): 48.3%
IC50 [2]: 25 µM

Compound: Cc1c(O)cc2oc3c(c(=O)c2c1O)-c1ccc(O)cc1OC3O (centres undefined) [BOERAVINONE E]
IC50 [2]: 23.9 µM

Compound: CC(C)Cc1ccc(C(C)C(=O)O)cc1 (centres undefined) [IBUPROFEN]
inhibition in vivo at 50 mg/kg (Rattus norvegicus [4]): 43.5%
inhibition in vivo at 50 mg/kg (Rattus norvegicus [5]): 35.8%
inhibition in vivo at 100 mg/kg (Rattus norvegicus [6]): 42.7%
inhibition in vivo at 100 mg/kg (Rattus norvegicus [7]): 50.4%

Other lines, results leading:

inhibition [3]: 59.4%
Compound: COC1Oc2ccccc2-c2c1oc1cc(O)cc(O)c1c2=O (racemic)

inhibition [3]: 59.9%
Compound: COc1cc(O)c2c(=O)c3c(oc2c1)C(O)Oc1c(O)cccc1-3 (racemic)

inhibition [3]: 47.2%
Compound: COc1cc(O)c2c(c1)O[C@@H]1COc3c(O)cccc3[C@@]1(O)C2=O (relative stereo)

Source: ChEMBL document CHEMBL2407009, “Rotenoids from Boerhaavia diffusa as potential anti-inflammatory agents” (J Nat Prod, 2013)
